Test results reported in ChEMBL document CHEMBL4680306, “The 3-D conformational shape of N-naphthyl-cyclopenta[d]pyrimidines affects their potency as microtubule targeting agents and their antitumor activity” (Bioorg Med Chem, 2021).
The source made the active and inactive calls. No cut-off for these calls is given here.

Key:
[1] = Induction of microtubule depolymerisation in rat A-10 cell line measured after 18 hrs by indirect immunofluorescence method; conditions: a10
Procedure, shortened: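 Rat A-10 cells, chosen because they arrest in interphase without significant mitotic accumulation, were exposed to compounds for 18 h. Cellular microtubules were then visualized by indirect immunofluorescence. EC50 values come from at least three independent experiments.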

Bos taurus [2] = species on record: Bos taurus; assay: Inhibition of [3H]colchicine binding to bovine tubulin at 5 uM measured after 10 mins by scintillation counting
Procedure, shortened: (§1)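 Purified bovine brain tubulin at 1.0 µM was mixed with 5.0 µM [3H]colchicine and inhibitor, plus components that stabilize colchicine binding, in 5% DMSO; tubulin was added last, on ice. Binding ran 10 min at 37 °C and was stopped with ice water. Mixtures were filtered through stacked DEAE-cellulose filters, and bound radiolabel was measured by scintillation counting.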

[3] = Antiproliferative activity against human SK-OV-3 MDR-1-6/6 cells expressing Pgp assessed as decrease in cell growth measured after 48 hrs by SRB method; format: functional; conditions: SK-OV-3, 48 h
[4] = Relative resistance, ratio of IC50 for inhibition of beta3 Tubulin (unknown origin) expressed in human HeLa cell line assessed as inhibition of cell proliferation to IC50 antiproliferative activity against human HeLa cells
[5] = Relative resistance, ratio of IC50 for antiproliferative activity against human SK-OV-3 MDR-1-6/6 cells expressing Pgp to IC50 antiproliferative activity against human SK-OV-3 cells; format: functional
HeLa = assay: Antiproliferative activity against human HeLa cells assessed as decrease in cell growth measured after 48 hrs by SRB method; format: functional, cell-based
U-251 [6] = assay: Cytotoxicity against human U251 cell line assessed as inhibition of cell growth after 48 hrs by SRB assay; format: functional, cell-based; conditions: U-251, 48 h
MDA-MB-435 [7] = assay: Antiproliferative activity against human MDA-MB-435 cell line assessed as inhibition of cell proliferation measured after 48 hrs by SRB assay; format: functional, cell-based; conditions: MDA-MB-435, 48 h
Procedure, shortened: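 MDA-MB-435 melanoma cells were assessed by sulforhodamine B assay. IC50 is the mean ± SD of at least three independent experiments, each run in triplicate.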

[8] = Inhibition of bovine tubulin polymerization assessed as reduction in extent of assembly preincubated for 15 mins followed by addition of reaction mixture measured after 20 mins by turbidimetric assay; parameters: species or system Bos taurus
Procedure, shortened: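 After chilling, GTP was added (0.4 mM final). Turbidity at 350 nm was read after a jump from 0 °C to 30 °C.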

SK-OV-3 [9] = assay: Antiproliferative activity against human SK-OV-3 cells assessed as decrease in cell growth measured after 48 hrs by SRB method; format: functional, cell-based; conditions: SK-OV-3, 48 h
HL-60(TB) = assay: Cytotoxicity against human HL-60(TB) cells assessed as inhibition of cell growth measured after 48 hrs by SRB assay; format: functional
SF-539 = assay: Cytotoxicity against human SF-539 cells assessed as inhibition of cell growth measured after 48 hrs by SRB assay; format: functional
A498 = assay: Cytotoxicity against human A498 cells assessed as inhibition of cell growth measured after 48 hrs by SRB assay; format: functional
M14 = assay: Cytotoxicity against human M14 cells assessed as inhibition of cell growth measured after 48 hrs by SRB assay; format: functional
OVCAR-8 = assay: Cytotoxicity against human OVCAR-8 cells assessed as inhibition of cell growth measured after 48 hrs by SRB assay; format: functional
LOX IMVI = assay: Cytotoxicity against human LOX IMVI cells assessed as inhibition of cell growth measured after 48 hrs by SRB assay; format: functional
Malme-3M = assay: Cytotoxicity against human Malme-3M cells assessed as inhibition of cell growth measured after 48 hrs by SRB assay; format: functional
U-251 [10] = assay: Cytotoxicity against human U-251 cells assessed as inhibition of cell growth measured after 48 hrs by SRB assay; format: functional
OVCAR-4 = assay: Cytotoxicity against human OVCAR-4 cells assessed as inhibition of cell growth measured after 48 hrs by SRB assay; format: functional
DU-145 = assay: Cytotoxicity against human DU-145 cells assessed as inhibition of cell growth measured after 48 hrs by SRB assay; format: functional
KM12 = assay: Cytotoxicity against human KM12 cells assessed as inhibition of cell growth measured after 48 hrs by SRB assay; format: functional
SF-295 = assay: Cytotoxicity against human SF-295 cells assessed as inhibition of cell growth measured after 48 hrs by SRB assay; format: functional
SF-268 = assay: Cytotoxicity against human SF-268 cells assessed as inhibition of cell growth measured after 48 hrs by SRB assay; format: functional
NCI-H460 = assay: Cytotoxicity against human NCI-H460 cells assessed as inhibition of cell growth measured after 48 hrs by SRB assay; format: functional
K562 = assay: Cytotoxicity against human K562 cells assessed as inhibition of cell growth measured after 48 hrs by SRB assay; format: functional
SK-OV-3 [11] = assay: Cytotoxicity against human SK-OV-3 cells assessed as inhibition of cell growth measured after 48 hrs by SRB assay; format: functional
EKVX = assay: Cytotoxicity against human EKVX cells assessed as inhibition of cell growth measured after 48 hrs by SRB assay; format: functional
MDA-MB-435 [12] = assay: Cytotoxicity against human MDA-MB-435 cells assessed as inhibition of cell growth measured after 48 hrs by SRB assay; format: functional
HOP-62 = assay: Cytotoxicity against human HOP-62 cells assessed as inhibition of cell growth measured after 48 hrs by SRB assay; format: functional
SK-MEL-2 = assay: Cytotoxicity against human SK-MEL-2 cells assessed as inhibition of cell growth measured after 48 hrs by SRB assay; format: functional
786-0 = assay: Cytotoxicity against human 786-0 cells assessed as inhibition of cell growth measured after 48 hrs by SRB assay; format: functional
HT-29 = assay: Cytotoxicity against human HT-29 cells assessed as inhibition of cell growth measured after 48 hrs by SRB assay; format: functional
NCI/ADR-RES = assay: Cytotoxicity against human NCI/ADR-RES cells assessed as inhibition of cell growth measured after 48 hrs by SRB assay; format: functional
SNB-19 = assay: Cytotoxicity against human SNB-19 cells assessed as inhibition of cell growth measured after 48 hrs by SRB assay; format: functional
MCF7 = assay: Cytotoxicity against human MCF7 cells assessed as inhibition of cell growth measured after 48 hrs by SRB assay; format: functional
SR = assay: Cytotoxicity against human SR cells assessed as inhibition of cell growth measured after 48 hrs by SRB assay; format: functional
SW-620 = assay: Cytotoxicity against human SW-620 cells assessed as inhibition of cell growth measured after 48 hrs by SRB assay; format: functional
SN12C = assay: Cytotoxicity against human SN12C cells assessed as inhibition of cell growth measured after 48 hrs by SRB assay; format: functional
UACC-62 = assay: Cytotoxicity against human UACC-62 cells assessed as inhibition of cell growth measured after 48 hrs by SRB assay; format: functional
CCRF-CEM = assay: Cytotoxicity against human CCRF-CEM cells assessed as inhibition of cell growth measured after 48 hrs by SRB assay; format: functional
HCT-116 = assay: Cytotoxicity against human HCT-116 cells assessed as inhibition of cell growth measured after 48 hrs by SRB assay; format: functional
NCI-H226 = assay: Cytotoxicity against human NCI-H226 cells assessed as inhibition of cell growth measured after 48 hrs by SRB assay; format: functional
OVCAR-5 = assay: Cytotoxicity against human OVCAR-5 cells assessed as inhibition of cell growth measured after 48 hrs by SRB assay; format: functional
A549 = assay: Cytotoxicity against human A549 cells assessed as inhibition of cell growth measured after 48 hrs by SRB assay; format: functional
Hs-578T = assay: Cytotoxicity against human Hs-578T cells assessed as inhibition of cell growth measured after 48 hrs by SRB assay; format: functional
SK-MEL-28 = assay: Cytotoxicity against human SK-MEL-28 cells assessed as inhibition of cell growth measured after 48 hrs by SRB assay; format: functional
HOP-92 = assay: Cytotoxicity against human HOP-92 cells assessed as inhibition of cell growth measured after 48 hrs by SRB assay; format: functional
OVCAR-3 = assay: Cytotoxicity against human OVCAR-3 cells assessed as inhibition of cell growth measured after 48 hrs by SRB assay; format: functional
NCI-H23 = assay: Cytotoxicity against human NCI-H23 cells assessed as inhibition of cell growth measured after 48 hrs by SRB assay; format: functional
COLO 205 = assay: Cytotoxicity against human COLO 205 cells assessed as inhibition of cell growth measured after 48 hrs by SRB assay; format: functional
MOLT-4 = assay: Cytotoxicity against human MOLT-4 cells assessed as inhibition of cell growth measured after 48 hrs by SRB assay; format: functional
SNB-75 = assay: Cytotoxicity against human SNB-75 cells assessed as inhibition of cell growth measured after 48 hrs by SRB assay; format: functional
HCC 2998 = assay: Cytotoxicity against human HCC 2998 cells assessed as inhibition of cell growth measured after 48 hrs by SRB assay; format: functional
IGROV-1 = assay: Cytotoxicity against human IGROV-1 cells assessed as inhibition of cell growth measured after 48 hrs by SRB assay; format: functional
[13] = Cytotoxicity against human SK-MEL-5 cells assessed as inhibition of cell growth measured after 48 hrs by SRB assay; format: functional
PC-3 = assay: Cytotoxicity against human PC-3 cells assessed as inhibition of cell growth measured after 48 hrs by SRB assay; format: functional
T47D = assay: Cytotoxicity against human T47D cells assessed as inhibition of cell growth measured after 48 hrs by SRB assay; format: functional
BT-549 = assay: Cytotoxicity against human BT-549 cells assessed as inhibition of cell growth measured after 48 hrs by SRB assay; format: functional
Bos taurus [14] = species on record: Bos taurus; assay: Inhibition of [3H]colchicine binding to bovine tubulin at 1 uM measured after 10 mins by scintillation counting; procedure, shortened: as §1
U-251 [15] = assay: Antitumour activity against human U251 cells xenografted in NCr athymic nude nu/nu mouse assessed as decrease in tumour growth at 50 mg/kg once in a week; format: functional, organism-based

COc1ccc(N(C)c2nc(C)nc3c2CCC3)c2ccccc12
EC50 [1]: 500 nM | inhibition (Bos taurus [2]): 72% | IC50 [3]: 400 nM | Ratio IC50 [4]: 0.7 | Ratio IC50 [5]: 1.2 | IC50 (HeLa): 250 nM | IC50 (U-251 [6]): 35.1 nM | IC50 (MDA-MB-435 [7]): 230 nM | IC50 [8]: 1400 nM | IC50 (SK-OV-3 [9]): 330 nM

COc1ccc2c(N(C)c3ncnc4c3CCC4)cccc2c1
EC50 [1]: > 10000 nM | IC50 (U-251 [6]): 133 nM | IC50 [8]: > 20000 nM

CC(=O)O[C@H]1C(=O)[C@@]2(C)[C@H]([C@H](OC(=O)c3ccccc3)[C@]3(O)C[C@H](OC(=O)[C@H](O)[C@@H](NC(=O)c4ccccc4)c4ccccc4)C(C)=C1C3(C)C)[C@]1(OC(C)=O)CO[C@@H]1C[C@@H]2O [PACLITAXEL]
GI50 (HL-60(TB)): 4 nM | GI50 (SF-539): 5 nM | GI50 (A498): 7.9 nM | GI50 (M14): 5 nM | GI50 (OVCAR-8): 7.9 nM | GI50 (LOX IMVI): 5 nM | GI50 (Malme-3M): 50 nM | GI50 (U-251 [10]): 6.3 nM | GI50 (OVCAR-4): 630 nM | GI50 (DU-145): 6.3 nM | GI50 (KM12): 5 nM | GI50 (SF-295): 25 nM | GI50 (SF-268): 5 nM | GI50 (NCI-H460): 6.3 nM | GI50 (K562): 6.3 nM | GI50 (SK-OV-3 [11]): 6.3 nM | GI50 (EKVX): 79 nM | GI50 (MDA-MB-435 [12]): 4 nM | GI50 (HOP-62): 19 nM | GI50 (SK-MEL-2): 400 nM | GI50 (786-0): 39 nM | GI50 (HT-29): 5 nM | GI50 (NCI/ADR-RES): 630 nM | GI50 (SNB-19): 10 nM | GI50 (MCF7): 4 nM | GI50 (SR): 6.3 nM | GI50 (SW-620): 4 nM | GI50 (SN12C): 6.3 nM | GI50 (UACC-62): 5 nM | GI50 (CCRF-CEM): 5 nM | GI50 (HCT-116): 4 nM | GI50 (NCI-H226): 3.9 nM | GI50 (OVCAR-5): 7.9 nM | GI50 (A549): 6.3 nM | GI50 (Hs-578T): 5 nM | GI50 (SK-MEL-28): 400 nM | GI50 (HOP-92): 25 nM | GI50 (OVCAR-3): 4 nM | GI50 (NCI-H23): 6.3 nM | GI50 (COLO 205): 7.9 nM | GI50 (MOLT-4): 5 nM | GI50 (SNB-75): 7.9 nM | GI50 (HCC 2998): 1 nM | GI50 (IGROV-1): 6.3 nM | GI50 [13]: 5 nM | GI50 (PC-3): 6.3 nM | GI50 (T47D): 12.5 nM | GI50 (BT-549): 4 nM

COc1ccc(N(C)c2nc(C)nc3c2CCC3)cc1
EC50 [1]: 26 nM | inhibition (Bos taurus [2]): 92% | IC50 [3]: 16.4 nM | inhibition (Bos taurus [14]): 70% | IC50 [8]: 1600 nM

Cn1nnc2c(C(N)=O)ncn2c1=O
inhibition (U-251 [15]): Active

COc1ccc(/C=C\c2cc(OC)c(OC)c(OC)c2)cc1O [COMBRETASTATIN A4]
EC50 [1]: 13 nM | IC50 [3]: 6.6 nM
